ERa coact pot: enhancers of ERα–SRC-1 coactivator binding, primary screen, biochemical, TR-FRET, ERα LBD, low estradiol; TR-FRET ERalpha-LBD/SRC-Cy5 coactivator binding, 2 h; 100 = basal binding, no effect; coactivator binding (% of control), % at 25.6 µM; 86,000 tested, 1.3% active; AID 639, 2007; in the data active means activity above about 200%;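 further: binding measured in presence of low estradiol as agonist stimulus; 0% = peptide alone without receptor and 100% = receptor with peptide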
ERa coact inh: ERα–SRC-1 coactivator interaction inhibitors, primary screen, biochemical, TR-FRET, ERα LBD, estradiol-bound. Estrogen receptor (Homo sapiens), P03372. TR-FRET ER-alpha LBD / SRC-1 peptide. inhibition, % at 25.6 µM. 86,000 tested, 1.7% active. AID 629, 2007; in the data active means inhibition above about 50%;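 further: 0% = receptor plus peptide control and 100% = peptide only without receptor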
SF1 activator: activators of human SF-1, primary screen, cell-based, CHO-K1, Gal4-SF-1 LBD, luciferase luminescence. Steroidogenic factor 1 (Homo sapiens), Q13285. CHO-K1 Gal4-SF-1 LBD luciferase reporter; % increase over DMSO SF-1-specific signal. activation, % at 10 µM. 65,000 tested, 1.9% active. AID 522, 2006;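 active means activation above the mean activation of all tested compounds plus 3 SD, cut at about 50% in these data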
Target sequence (Q13285 whole entry, looked up, the tested form may be a part): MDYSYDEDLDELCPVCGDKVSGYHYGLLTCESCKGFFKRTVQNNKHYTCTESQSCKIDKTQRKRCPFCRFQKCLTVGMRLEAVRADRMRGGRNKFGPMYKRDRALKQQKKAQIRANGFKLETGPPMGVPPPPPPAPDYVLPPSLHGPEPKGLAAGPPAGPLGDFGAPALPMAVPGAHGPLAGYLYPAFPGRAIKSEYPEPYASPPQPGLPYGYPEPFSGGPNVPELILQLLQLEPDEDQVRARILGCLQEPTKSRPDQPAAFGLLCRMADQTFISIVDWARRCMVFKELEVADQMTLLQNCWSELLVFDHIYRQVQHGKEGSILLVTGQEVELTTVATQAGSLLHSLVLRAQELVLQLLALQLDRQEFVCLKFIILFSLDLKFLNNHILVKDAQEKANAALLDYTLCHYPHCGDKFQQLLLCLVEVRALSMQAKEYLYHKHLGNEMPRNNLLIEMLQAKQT
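Compound – one dose, 10 µM compound, 1% DMSO · Test system – transient Gal4-SF-1 LBD reporter, CHO-K1 · Input – 4,000 cells in each well · Read-out basis – percent activation relative to DMSO median and mock-transfected background · Replicates – single measurement per compound · Technique – steady-glow luciferase luminescence, read after 15 min reagent incubation · Timing – 20 h compound treatment, 37 °C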
PTK2B oligo ant: antagonists of Pyk2 self-association, primary screen, Q293 cells, FERM NanoBiT luminescence, HTS; 99,000 tested, 0.83% active; z-score (the deposit names both 25 µM and 10 µM); active compounds read low; AID 1347419, 2020; Protein-tyrosine kinase 2-beta (Homo sapiens), Q14289;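 active means Z-score of -3 or lower, scaled per plate to the spread of control and sample wells; inactive means z-score above -3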;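 further: negative z-score means lost luminescence so less FERM oligomerization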
ERb SRC1 inh: inhibitors of ERβ-SRC1 coactivator interaction, primary screen, biochemical, TR-FRET, ERβ LBD, SRC-1 peptide; Estrogen receptor beta (Homo sapiens), Q92731; TR-FRET ER-beta LBD / SRC1-Cy5 peptide binding; receptor agonist-loaded with 1 µM estradiol; inhibition, % at 25.6 µM; 86,000 tested, 1.3% active; AID 633, 2007;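 active means compounds whose percent inhibition of the receptor-coactivator binding signal exceeds about 50% in the single-dose screen, limit read from the data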;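 further: 0% = receptor plus peptide wells without compound and 100% = peptide-only wells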
RORa activator: activators of orphan receptor RORA, primary screen, cell-based, luminescence. Nuclear receptor ROR-alpha (Homo sapiens), P35398. CHO-K1 Gal4-RORA LBD luciferase reporter; percent increase over mock-subtracted basal signal. activation, % at 10 µM. 65,000 tested, 1.5% active. AID 560, 2006;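 active means activation above the mean of all tested compounds plus 3 SD, cut at about 49% in these data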;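 further: 0% = DMSO-treated RORA cells and 100% = added signal equal to DMSO minus mock-transfected cells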
Numbers without * were called inactive; . = no result shown; [ ] = remark or other dose. The list is not random: actives were taken first. Their share in the collection is about 4.8%.

SMILES	ERa coact pot	ERa coact inh	SF1 activator	PTK2B oligo ant	ERb SRC1 inh	RORa activator
COc1ccc(CCNC(=O)CN2C(=O)c3ccccc3S2(=O)=O)cc1	.	.	4	0.35	.	-9
COC(=O)c1ccc(-n2nnnc2SCC(=O)Nc2ccccc2OC)cc1	170	58*[fluorescence artefact?]	14	-1.1	25	0
O=C(Nc1ccc(Oc2ccccc2)cc1)C1CCN(c2c3c(nc4ncnn24)CCC3)CC1	83	0	.	-3.3*	-7	.
O=c1c2ccccc2nc2n1CCCCN2	82	80*	5	1.1	12	1
Cc1ccccc1C(=O)Nc1ccccn1	106	-3	.	-0.03	-12	.
Cc1ccc2cc(C#N)c(SCC(=O)NCc3ccco3)nc2c1	237*	55*[fluorescence artefact?]	4	0.89	35	-14
O=C(Nc1nc(-c2ccc(S(=O)(=O)N3CCCCCC3)cc2)cs1)c1cccs1	570*[fluorescence artefact?]	-33	5	-0.61	-4	7
COC(=O)c1sc(NC(=O)c2cc(-c3ccccc3)nc3ccccc23)c(C#N)c1C	.	.	.	-2.9	.	.
O=C(CSc1ncnc2c1oc1ccccc12)c1cccs1	283*[fluorescence artefact?]	8	71*	0.06	13	40
Cc1ccccc1C(=O)Nc1ccc(Br)c(C)n1	123	0	36	-0.16	-7	56*
CC(=O)Nc1cccc(NC(=O)c2cc3ccccc3o2)c1	107	-8	87*	-0.14	5	33
O=C(CSc1nnnn1-c1cccc2ccccc12)Nc1ccc(N2CCOCC2)c(Cl)c1	101	-2	.	-3.3*	-14	.
CCCn1c(=N)c(C(=O)NCc2ccc3c(c2)OCO3)cc2c(=O)n3cccc(C)c3nc21	26	79*[fluorescence artefact?]	20	0.06	53*[fluorescence artefact?]	12
CCc1nnc(NC(=O)c2ccc(COc3ccccc3)o2)s1	116	-2	0	-0.63	4	12
CCN(CC)CCOC(=O)c1ccc(N=CC2=C(O)CC(C)(C)CC2=O)cc1	.	.	-5	.	.	-17
CCCCOC(=O)c1ccc(NC(=O)C2CCCO2)cc1 (configuration not stated)	106	-2	30	-0.57	-5	39
Cc1ccc(-c2nn3c(C)nnc3s2)cc1NC(=O)c1ccc(-c2ccc(Cl)cc2Cl)o1	155	67*[fluorescence artefact?]	-26	0.19	46	-8
COc1ccc2oc(C(=O)OCC(=O)c3ccc4c(c3)OCCO4)c(C)c2c1	229*	7	13	-0.97	0	5
Cc1cc2cc(CNS(=O)(=O)c3ccc4ccccc4c3)ccc2n1C	651*[fluorescence artefact?]	27	.	.	-2	.
Cc1c(C(=O)N2CCOCC2)sc2nc(-c3ccccc3)cn12	100	1	82*	1.1	31	58*
CN(C)S(=O)(=O)c1ccc2c(c1)c(=O)c(C(=O)NCCCN1CCCCCC1)cn2C	92	62*[fluorescence artefact?]	10	.	9	1
COCCCNC(=O)C(F)(F)C(F)(F)C(=O)NCCCOC	114	-2	5	-0.66	-8	1
COc1ccc(C(c2nnnn2Cc2cccs2)N2CCN(c3ccc(F)cc3)CC2)cc1OC (configuration not stated)	104	-7	38	-3.3*	1	10
CC(=O)OCc1c(C(F)(F)F)nn(C)c1Sc1ccccc1	.	.	.	0.54	.	.
COc1cc(S(=O)(=O)Nc2c(C)cc(C)cc2C)ccc1Cl	91	-1	.	-1.4	63*[fluorescence artefact?]	.
SMILES	ERa coact pot	ERa coact inh	SF1 activator	PTK2B oligo ant	ERb SRC1 inh	RORa activator
Nc1nc(-c2ccccc2)cc(N2CCCCC2)n1	88	4	75*	-0.08	4	47
S=c1[nH]nc(C23CC4CC(CC(C4)C2)C3)n1Cc1ccco1	105	0	1	-0.39	-1	5
COc1ccc(-c2nnn(CC(=O)Nc3sc4c(c3C#N)CCCC4)n2)cc1	115	51*[fluorescence artefact?]	1	1.6	24	-13
Cc1ccc(C)c2[nH]c(=O)c(C(c3nnnn3Cc3ccccc3)N3CCc4ccccc4C3)cc12 (configuration not stated)	294*[fluorescence artefact?]	51*[fluorescence artefact?]	.	1.3	50	.
CN=CC1=C(O)CC(C)(C)CC1=O	126	-6	6	1.6	-3	-27
Nc1nnc(SCc2ccc(F)cc2)n1-c1ccccc1	111	-2	.	-1.1	-2	.
N#Cc1cn(-c2ccccc2)nc1-c1ccc2c(c1)OCCO2	138	4	55*	0.03	2	62*
Cc1nc2ccc(S(=O)(=O)Nc3ccccc3C)cc2s1	92	-2	9	-0.76	2	42
COc1cccc(-c2[nH]nc3c2C(c2ccoc2)C(C#N)=C(N)O3)c1 (configuration not stated)	65	50	.	0.15	58*	.
COCCCNC(=O)C1CCN(C(=O)Nc2ccc(Cl)cc2)CC1	123	-2	-17	-0.26	-4	-17
CN1CCN(S(=O)(=O)c2ccc(NC(=O)Cc3cccs3)cc2)CC1	72	40	-10	-0.44	44	9
COC(=O)c1sccc1NC(=O)Cn1nnc(-c2ccc(C)cc2)n1	212*	14	8	-0.59	3	-1
CCC(=O)Nc1nonc1-c1nc2ccccc2n1N(C(=O)CC)C(=O)CC	59	59*	3	0.6	50	9
COC(=O)c1ccc(N2CCN(C)CC2)c(NC(=O)c2cc3ccccc3o2)c1	120	-1	-16	0.12	-4	6
Cc1ccc(S(=O)(=O)/N=C(\CN2CCCCC2)N2CCOCC2)cc1	106	-6	-20	0.2	0	-13
CCN(CC)c1ccc(C=Nc2ccc(N(C)C)cc2)c(O)c1	88	2	.	-0.45	9	.
CCCCOC(=O)CSc1nc(N)c(C#N)c(-c2ccc(OC)cc2)c1C#N	240*[fluorescence artefact?]	61*[fluorescence artefact?]	13	-1.7	41	4
CN1CCCc2cc(C=O)ccc21	99	-2	.	0.86	-2	.
Cc1ccc2c(CC(=O)Nc3sccc3C(N)=O)coc2c1	92	12	87*	-1.4	15	45
O=C(N=C1SCC(=O)N1c1ccccc1Cl)c1ccco1	114	-1	55*	-0.18	7	62*
Cc1ccc(NC2=NCC(=O)N2C2CCCC2)c(C)c1	91	-15	.	-0.23	-10	.
O=C(COC(=O)c1cccnc1SCC(=O)NCc1ccccc1)NCc1ccccc1	252*[fluorescence artefact?]	3	.	-0.61	11	.

Screens: PubChem BioAssay, several laboratories
